Laboratory results from PMC8851646 (ACS Omega, 2022).
Read-outs that look alike come from different tables or passages of the source.

Key:
[1] = test system: K. pneumoniae NB29017 co-cultured with T. pyriformis; experiment: T. pyriformis/K. pneumoniae; assay type: cell-based, Klebsiella pneumoniae; settings: for activity in the Tp/Kp assay: manual pilot screens and D1 analog set
[2] = Compound stability, LC-MS of freshly dissolved powder; assay type: physicochemical; settings: impure by LC–MS from freshly dissolved powder
[3] = test system: K. pneumoniae wbbM mutant (NB29018) co-cultured with T. pyriformis; experiment: Tp/Kp co-culture assay with cell surface-defective wbbM mutant; assay type: cell-based, Klebsiella pneumoniae; settings: Tp threshold 4625–18,500 Tp/mL
Staphylococcus aureus = experiment: Antibacterial MIC, Gram-positive control; assay type: cell-based; settings: read-out: MIC Sa
[4] = Cytotoxicity in K562 cells; assay type: cell-based; settings: human
Red blood cell hemolysis = assay type: cell-based, sheep; settings: sheep, erythrocytes from defibrinated sheep blood, pH 7.5
K. pneumoniae NB29017 [5] = experiment: Qualitative inhibition of mucoid appearance of colonies on solid LB agar; assay type: cell-based, Klebsiella pneumoniae; settings: 4 fully mucoid, 0 nonmucoid, by eye
Summary of the method: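 Test compound dissolved in DMSO (12.8 mg/mL stock) and mixed into melted LB agar at 0–16 μg/mL final, then set in six-well plates. Mucoid wild-type NB29017 streaked for single colonies in each well. Plates incubated 18 h at 37 °C, then 2 h at 4 °C. Mucoid appearance scored by eye from 0 (none) to 4 (normal hypermucoid).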

K. pneumoniae NB29017 [6] = experiment: Electron microscopy of cell surface material; assay type: cell-based, Klebsiella pneumoniae; settings: grown in SM medium with 32 μg/mL compound
Summary of the method: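 K. pneumoniae NB29017 grown overnight with shaking at 37 °C in 10 mL SM medium, with or without test compound at 32 μg/mL. Diluted 1:50 into the same medium and grown to OD600 of about 2. Cells pelleted at 3000g and washed in Na-cacodylate pH 7.2. Fixed 2 h at 4 °C (2.5% glutaraldehyde, 1% tannic acid, 0.1 M Na-cacodylate, pH 7.2). Pelleted, taken up in cacodylate buffer and examined by electron microscopy.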

[7] = read-out: IC50 Tp/Kp, Table 1, freshly dissolved powder, top concentration 20 μM
[8] = read-out: Tp/Kp IC50, Table 2, expressed as μg/mL for comparison to agar values
[9] = read-out: Tp/Kp IC50, archived powder, side by side on the same assay plate, Tp set at 25000
[10] = read-out: Tp/Kp IC50, resynthesis batch, side by side on the same assay plate, Tp set at 25000

Row | Compound | activity in the Tp/Kp assay [1] | activity in the Tp/Kp wbbM assay [3] | IC50 [1, 7] [µM] | IC50 [1, 8] [µg/mL] | MIC (Staphylococcus aureus) [µg/mL] | IC50 [4] [µM] | hemolysis at 1 h (Red blood cell hemolysis) [%] | qualitative score on solid medium (K. pneumoniae NB29017 [5]; 1 μg/mL compound in agar) | qualitative score on solid medium (K. pneumoniae NB29017 [5]; 2 μg/mL compound in agar) | qualitative score on solid medium (K. pneumoniae NB29017 [5]; 4 μg/mL compound in agar) | qualitative score on solid medium (K. pneumoniae NB29017 [5]; 8 μg/mL compound in agar) | qualitative score on solid medium (K. pneumoniae NB29017 [5]; 16 μg/mL compound in agar) | further results
1 | Oc1nc(S)nnc1-c1cccs1 [B1, OC1N=C(S)N=NC=1C2=CC=CS2] | active | – | – | – | – | – | – | – | – | – | – | – | –
2 | COc1nc(SC)nnc1C [Di, COc1nc(nnc1C)SC] | inactive | – | – | – | – | – | – | – | – | – | – | – | –
3 | Cc1cc(O)c(C)c(O)c1C(=O)O [compound 9, Cc1cc(O)c(C)c(O)c1C(O)=O] | active | – | – | – | – | – | – | – | – | – | – | – | –
4 | O=C(O)c1ccccc1O [compound 10, OC(=O)c1ccccc1O] | active | – | – | – | – | – | – | – | – | – | – | – | –
5 | Cc1cccc(O)c1C(=O)O [compound 16, Cc1cccc(O)c1C(O)=O] | active | – | – | – | – | – | – | – | – | – | – | – | –
6 | CCOC(=O)/C(=N\NC(N)=S)c1cccs1 [compound 25, CCOC(=O)/C(=N\NC(N)=S)/C1=CC=CS1] | – | – | – | – | – | – | – | – | – | – | – | – | stability [2]: unstable
7 | Cc1nnc(-c2ccccc2)nc1O [compound 34, Cc1nnc(nc1O)c2ccccc2] | active | retained activity | – | – | – | – | – | – | – | – | – | – | –
8 | Cc1nnc(SCC(=O)Nc2ccc(Br)cc2)nc1O [compound 35, Cc1nnc(nc1O)SCC(=O)Nc2ccc(Br)cc2] | active | retained activity | – | – | – | – | – | – | – | – | – | – | –
9 | COc1ccc(-c2csc(NC(=O)c3ccc(C(=O)Nc4nc(-c5ccc(OC)c(OC)c5)cs4)s3)n2)cc1OC [compound 62, COc1ccc(cc1OC)C5=CSC(NC(=O)C2=CC=C(S2)C(=O)NC3=NC(=CS3)c4cc(OC)c(cc4)OC)=N5] | – | retained potency | 0.001 | 0.001 | > 32 | > 210 | 11.7 | 2 | 0 | 0 | 0 | 0 | IC50 [1, 9]: 0.0017 µM; IC50 [1, 10]: 0.00067 µM; surface polysaccharide material by electron microscopy (K. pneumoniae NB29017 [6]): devoid of any surface material
10 | CCOC(=O)c1ccc2nc(NC(=O)c3cccs3)sc2c1 [compound 64, CCOC(=O)c3ccc2N=C(NC(=O)C1=CC=CS1)Sc2c3] | – | retained potency | 0.12 | 0.04 | > 128 | > 386 | 14.9 | 0 | 0 | 0 | 0 | 0 | IC50 [1, 9]: 0.362 µM; IC50 [1, 10]: 0.185 µM
11 | CCOc1ccc2nc(NC(=O)c3cc(=O)c4ccc(C)cc4o3)sc2c1 [compound 65, CCOc4ccc3N=C(NC(=O)C2=CC(=O)c1ccc(C)cc1O2)Sc3c4] | – | – | 0.07 | 0.03 | > 128 | > 168 | 1.5 | 2 | 2 | 2 | 2 | 1 | –
12 | O=C(Nc1nnc(Cl)s1)c1ccco1 [compound 67, O=C(NC1=NN=C(Cl)S1)C2=CC=CO2] | – | – | 0.49 | 0.11 | > 128 | > 557 | 1.5 | 1 | 0 | 0 | 0 | 0 | –
13 | Cc1cc(C)c2c(=O)cc(C(=O)Nc3nc4ccc(F)cc4s3)oc2c1 [compound 68, Cc2cc(C)c1C(=O)C=C(Oc1c2)C(=O)NC4=Nc3ccc(F)cc3S4] | – | – | 0.91 | – | > 128 | > 348 | 2.2 | 3 | 3 | 1 | 1 | 1 | –
